We go through 19 molecules from ChEMBL document CHEMBL1133763, “Synthesis and immunosuppressive activity of novel prodigiosin derivatives” (J Med Chem, 2000).

Series [1] is filed under the species Mus musculus. As to the kind of experiment: The concentration inhibiting 50% cell proliferation of murine Splenocytes induced by the mitogen Concanavalin A of mice. In kind it is functional. A digest of the protocol:
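Spleens from C57Bl/6 mice; splenocytes at 4 × 10^5 cells/well in triplicate with Con A 1.7 µg/mL and varying compound concentrations in complete RPMI 1640. 72 h at 37 °C, 5% CO2; [3H]thymidine 0.2 µCi/well during final 18 h; uptake counted by scintillation. IC50 from % inhibition of cpm versus control; mean ± SD of ≥3 experiments.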

The test system of series [2] is B16. The series is described as follows: Cytotoxicity, ability to inhibit viability of murine resting lymphocytes, murine B16 melanoma cells and human K562 erythroleukemia cells by 50% by […]. In kind it is functional, cell-based. Particulars: Mus musculus. The method, boiled down: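 Murine resting lymphocytes (4 × 10^5 cells/well), murine B16 melanoma and human K562 cells (1 × 10^5 cells/well each) seeded in triplicate with a range of compound concentrations in complete RPMI 1640 (10% inactivated FCS); DMSO stocks at 2 mg/mL diluted at use. MTT added for last 4 h of 48 h culture; formazan dissolved in HCl–2-propanol, OD 570/690 nm; IC50 from % inhibition versus control.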

The subject of series [3] is B16. As to the kind of experiment: Selectivity index was evaluated. In kind it is functional, Mus musculus. The method, boiled down:
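Ratio of mean IC50 for MTT viability in K562, B16 and resting lymphocytes (averaged over the three) to IC50 for Con A-stimulated splenocyte proliferation.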

For series [4], the system named is Mus musculus. The series is described as follows: Dose able to reduce by 50% the thickness increase compared to controls by DTH Assay on mice after daily dose by ip route for 6 days. In kind it is functional. Particulars: 144 h. A digest of the protocol:
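Female C57Bl/6 mice, 8-9 weeks, primed iv with 1 × 105 SRBC in saline; footpad challenge 5 days later with 1 × 108 SRBC. Compound in Cremophor ELP/ethanol (6.5:3.5) given ip daily for 6 days from priming day at several doses. Footpad swelling by dial micrometer 24 h post-challenge; ED50 = dose halving swelling increase; 10 animals/group, ≥3 experiments.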

In series [5] the test system is Mus musculus. The series is described as follows: The Toxicity of compound was measured by DTH Assay on mice after giving compound daily by ip route for 6 days at different doses. The class given is organism-based. Particulars: in vivo, 144 h. A digest of the protocol: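 Female C57Bl/6 mice, 8-9 weeks old, were primed iv with 1 × 10^5 SRBC and challenged in the footpad with 1 × 10^8 SRBC five days later. Compound in Cremophor ELP/ethanol (6.5:3.5 v:v) was given ip daily for 6 days from priming. Value is the minimal daily dose causing weight loss, hair ruffling or occasionally death, as mean ± SD of ≥3 experiments, 10 mice/group.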

In brackets after ≈: the same amount, converted by molar mass.

Consider `COc1cc(-c2ccc[nH]2)[nH]c1/C=C1/C=CC(CCCCCCCC#N)=N1`, for which the IC50 in the series listed under Mus musculus [1] was determined as 0.0162 µg/mL (≈ 0.0447 µM); in the series on B16 [2] it was 0.235 µg/mL (≈ 0.648 µM). Moreover, in the series on B16 [3], the Selectivity index was found to be 14.

Take `CCCCCCCCCCCC1=N/C(=C\c2[nH]c(-c3cc4ccccc4[nH]3)cc2OC)C=C1`: the IC50 in the series filed under Mus musculus [1] is 0.25 µg/mL (≈ 0.564 µM); with B16 [2], greater than 1 µg/mL.

Regarding `CCCCCCCCCCCC1=N/C(=C\c2[nH]c(-c3cccs3)cc2OCc2ccccc2)C=C1`, the IC50 in the series filed under Mus musculus [1] and with B16 [2] was greater than 1 µg/mL throughout.

With `CCCCCCCCCCCCCC1=N/C(=C\c2[nH]c(-c3ccc[nH]3)cc2OC)C=C1`, the ED50 in the series with Mus musculus [4] stood at 0.8 mg/kg. The same molecule showed a Toxicity with Mus musculus [5] of 1.5 mg/kg. In addition, the IC50 in the series listed under Mus musculus [1] is 0.0014 µg/mL (≈ 0.00332 µM); with B16 [2], 0.282 µg/mL (≈ 0.669 µM). The Selectivity index with B16 [3] is 201.

Consider `COC(=O)CCCCCC1=N/C(=C\c2[nH]c(-c3ccc[nH]3)cc2OC)C=C1`, for which the IC50 in the series listed under Mus musculus [1] and in the series on B16 [2] was greater than 1 µg/mL throughout.

With `COc1cc(-c2ccc[nH]2)[nH]c1/C=C1/C=C2CCCCC2=N1`, the IC50 was 0.0185 µg/mL (≈ 0.0631 µM) in the series listed under Mus musculus [1] and 0.12 µg/mL (≈ 0.409 µM) in the series on B16 [2]. Moreover, the Selectivity index in the series with B16 [3] was determined as 6.

With `CCCCCCCC1=N/C(=C\c2[nH]c(-c3ccc[nH]3)cc2OCc2ccccc2)C=C1`, the concentration for half-maximal inhibition (IC50) came out at 0.0036 µg/mL (≈ 0.0087 µM) in the series listed under Mus musculus [1] and 0.178 µg/mL (≈ 0.43 µM) in the series on B16 [2]. In the series on B16 [3], the Selectivity index was determined as 49.

As to `CCCCCCCCCCCC1=N/C(=C\c2[nH]c(-c3ccccc3)cc2OC)C=C1`, the IC50 in the series listed under Mus musculus [1] and in the series with B16 [2] was greater than 1 µg/mL throughout.

Take `COc1cc(-c2ccc[nH]2)[nH]c1/C=C1/C=CC(CCCCCC(=O)N2CCOCC2)=N1`: the IC50 in the series listed under Mus musculus [1] and in the series with B16 [2] was greater than 1 µg/mL throughout.

`CCCCCCCCCCCC1=N/C(=C\c2[nH]c(-c3ccc(C(C)=O)[nH]3)cc2OC)C=C1`: the figures for the half-inhibitory concentration (IC50) in the series listed under Mus musculus [1] and in the series on B16 [2] were 0.1 µg/mL (≈ 0.23 µM) and greater than 1 µg/mL, respectively.

Regarding `CCCCCCCCCCCC1=N/C(=C\c2[nH]c(-c3ccc[nH]3)cc2O)C=C1`, the IC50 in the series listed under Mus musculus [1] and in the series with B16 [2] was greater than 1 µg/mL throughout.

In the case of `CCCCCCCCCCCC1=N/C(=C\c2[nH]c(-c3ccc[nH]3)cc2OCc2ccccc2)C=C1`, the ED50 with Mus musculus [4] worked out at 1.1 mg/kg. The Toxicity in the series with Mus musculus [5] worked out at 5 mg/kg. Further, the IC50 was 0.0242 µg/mL (≈ 0.0515 µM) in the series filed under Mus musculus [1] and 3.74 µg/mL (≈ 7.96 µM) with B16 [2]. Further, the Selectivity index with B16 [3] was 155.

As to `CC1=N/C(=C\c2[nH]c(-c3ccc(C)[nH]3)cc2OCc2ccccc2)C=C1`, the IC50 in the series filed under Mus musculus [1] is 0.0041 µg/mL (≈ 0.0119 µM); in the series on B16 [2] it was 0.077 µg/mL (≈ 0.224 µM).

`CCCCCCCCCCCC1=N/C(=C\c2ccc(-c3ccc[nH]3)[nH]2)C=C1`: the IC50 in the series listed under Mus musculus [1] came out at 0.4 µg/mL (≈ 1.1 µM); with B16 [2], 1.22 µg/mL (≈ 3.34 µM). Besides, the Selectivity index with B16 [3] came out at 3.

Regarding `CCCCCCCCCCC1=N/C(=C\c2[nH]c(-c3ccc[nH]3)cc2OC)C=C1`, the IC50 stood at 0.0018 µg/mL (≈ 0.00474 µM) in the series listed under Mus musculus [1] and 0.156 µg/mL (≈ 0.411 µM) with B16 [2]. This molecule also came in with a Selectivity index with B16 [3] of 87.

Turning to `CCCCCCCCCCCC1=N/C(=C\c2[nH]c(-n3cncn3)cc2OC)C=C1`, the IC50 in the series listed under Mus musculus [1] and in the series with B16 [2] was greater than 1 µg/mL in each case.

In the series with Mus musculus [4], `CCCCCCCCCCCC1=N/C(=C\c2[nH]c(-c3ccc[nH]3)cc2OCCCC)C=C1` returned an ED50 of 1.5 mg/kg. Also, the Toxicity with Mus musculus [5] came to 3 mg/kg. In the series on B16 [2], this molecule gave an IC50 of 1.51 µg/mL (≈ 3.47 µM). The same molecule returned a Selectivity index with B16 [3] of 133.

As to `C1=C/C(=C/c2[nH]c(-c3ccc[nH]3)cc2OCc2ccccc2)N=C1CC1CCCCC1`, the results for the IC50 in the series filed under Mus musculus [1] and in the series with B16 [2] were 0.0021 µg/mL (≈ 0.0051 µM) and 0.151 µg/mL (≈ 0.367 µM), respectively. For the same molecule, in the series with B16 [3], the Selectivity index was 72.

With `C1=C(OCc2ccccc2)/C(=C/c2ccc[nH]2)N=C1c1ccc[nH]1`, the IC50 in the series listed under Mus musculus [1] came out at 0.0153 µg/mL (≈ 0.0485 µM); in the series on B16 [2], 0.181 µg/mL (≈ 0.574 µM). This molecule also displayed a Selectivity index in the series with B16 [3] of 12.

Broadly, the IC50 is the concentration that inhibits the measured activity by half. A higher IC50 goes with a need for much substance. By ED50 is commonly meant the midpoint of the dose-response relation.
